Assay [1] addresses T1, human BCKDK (Homo sapiens, UniProt O14874). The assay can be described thus: BCKDK biochemical assay. The following applies: for maximum BCKDK inhibition in the biochemical assay: plateau of inhibition curve. The gist of the method: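 BCKDK freed of MBP tag by TEV cleavage. 11-point half-log test compound series (final 300 μM to 3 nM, 1% DMSO), in duplicate. Reaction started with 50 nM lipoylated fusion substrate plus 15 or 200 μM ATP; 90 min at RT. EDTA stop; Eu-anti-His/anti-pE1/ULight TR-FRET read at 665 nm. IC50 from four-parameter logistic fit.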

The next assay concerns the target PDK1 (Homo sapiens, UniProt Q15118). The assay can be described thus: PDK1 biochemical assay. The method, boiled down: (§1)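 Kinetic fluorescence assay (ex 360/em 485 nm) at 30 °C for 240 min using N-terminal GST-tagged kinase at 10 nM. PDK1 (aa 1–436): 6.0 μM ATP, 15 μM AQT0895. PDK4 (aa 1–411): 97 μM ATP, AQT0872. Eleven threefold dilutions (100 μM–1.7 nM final, 2% DMSO), run in duplicate, with a 30 min preincubation before enzyme. No-enzyme background subtracted. IC50 by four-parameter fit of initial rates.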

In another assay the target is AT1R. The following applies: read-out: AT1R Kd; cited from earlier work.
Assay [2] concerns the target T1, human BCKDK. Type of assay: binding. The method, boiled down:
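BCKDK biotinylated with BirA during TEV cleavage, then immobilized. At least six twofold dilutions injected at 30 μl/min: 120 s association, ≥300 s dissociation. Double reference subtraction using blank injections. For competition, the same series was run with 20 μM radicicol or 20 μM BT2 in running buffer; reduced signal was read as shared site.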

A further assay concerns the target PDK4 (Homo sapiens, UniProt Q16654). The assay can be described thus: PDK4 biochemical assay. The gist of the method: as §1
For the next assay, the target named is BCKDK. The following applies: read-out: Ki as ATP competitive inhibitor of BCKDK; cited from earlier work.
Assay [3] relates to BCKD–BCKDK complex purified from rat liver. The following applies: read-out: in vitro IC50 to inhibit the BCKD–BCKDK complex, 500 μM ATP; cited from earlier work.
[4] abbreviates: Biochemical IC50, ATP concentration of 15 μM.
The mark [5] stands for this setting: Biochemical IC50 at 200 μM ATP, 200 μM ATP.

Like-named read-outs stand apart in the source and are kept apart here.

Sequence of PDK4 (Q16654 whole entry): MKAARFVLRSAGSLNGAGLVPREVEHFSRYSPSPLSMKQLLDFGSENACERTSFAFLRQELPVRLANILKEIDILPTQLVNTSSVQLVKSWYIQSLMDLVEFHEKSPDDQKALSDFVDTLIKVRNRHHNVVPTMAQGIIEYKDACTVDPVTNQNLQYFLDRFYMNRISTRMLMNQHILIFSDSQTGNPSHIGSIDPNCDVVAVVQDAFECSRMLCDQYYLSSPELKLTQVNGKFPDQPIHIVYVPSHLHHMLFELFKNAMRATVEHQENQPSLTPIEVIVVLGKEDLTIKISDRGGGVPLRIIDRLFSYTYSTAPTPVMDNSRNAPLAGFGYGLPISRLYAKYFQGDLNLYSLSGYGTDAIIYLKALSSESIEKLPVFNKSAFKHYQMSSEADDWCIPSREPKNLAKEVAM
Sequence of PDK1 (Q15118 29-436): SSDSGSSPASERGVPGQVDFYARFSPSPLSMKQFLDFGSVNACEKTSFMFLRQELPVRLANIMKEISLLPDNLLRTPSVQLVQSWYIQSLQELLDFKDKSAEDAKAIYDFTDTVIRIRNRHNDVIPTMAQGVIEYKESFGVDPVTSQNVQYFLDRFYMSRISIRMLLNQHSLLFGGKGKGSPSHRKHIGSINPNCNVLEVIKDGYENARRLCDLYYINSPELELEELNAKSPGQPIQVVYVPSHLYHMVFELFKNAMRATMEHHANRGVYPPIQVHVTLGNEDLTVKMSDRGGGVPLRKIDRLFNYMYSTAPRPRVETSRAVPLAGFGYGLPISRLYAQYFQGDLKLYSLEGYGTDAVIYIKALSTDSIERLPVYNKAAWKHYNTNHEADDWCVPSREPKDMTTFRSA

By IC50 is commonly meant the concentration that inhibits the measured activity by half. `CCC1CN(Cc2ccc(-c3ccccc3-c3nnn[nH]3)cc2)c2ncccc2O1` (racemic) [racemic, 4-((2'-(1H-tetrazol-5-yl)-[1,1′-biphenyl]-4-yl)methyl)-2-ethyl-3,4-dihydro-2H-pyrido[3,2-b][1,4]oxazine] came in with a half-inhibitory concentration (IC50) on human BCKDK [1] (in vitro biochemical activity) of 0.011 ± 0.0025 µM.
Broadly, the Km is the substrate concentration at which the rate is half of its maximum. As to `Nc1ncnc2c1ncn2[C@@H]1O[C@H](COP(=O)(O)OP(=O)(O)OP(=O)(O)O)[C@@H](O)[C@H]1O` [ATP], the Km on human BCKDK [1] (read-out: Km of ATP, determined in the biochemical assay format) was determined as 13.6 ± 0.32 µM.
In the case of `O=C(O)c1sc2cc(Cl)ccc2c1Cl` [BT2, 3,6-dichlorobenzo[b]thiophene-2-carboxylic acid], the IC50 against PDK1 was found to be 79 µM; on human BCKDK [1] (setting [4]), 0.96 ± 0.33 µM; against human BCKDK [1] (setting [5]), 0.9 ± 0.37 µM. In addition, on human BCKDK [1], the “maximum BCKDK inhibition in the biochemical assay” value (shortened to “maximum BCKDK inhibition”) is listed as ~75%.
With `CCC1CN(Cc2ccc(-c3ccccc3-c3nnn[nH]3)cc2)c2ncccc2O1` (centres unmarked) [compound 1, 4-((2'-(1H-tetrazol-5-yl)-[1,1′-biphenyl]-4-yl)methyl)-2-ethyl-3,4-dihydro-2H-pyrido[3,2-b][1,4]oxazine], the concentration for half-maximal inhibition (IC50) was 0.0069 ± 0.0025 µM against human BCKDK [1] (setting [4]) and 0.021 ± 0.006 µM at human BCKDK [1] (setting [5]). Besides, the “maximum BCKDK inhibition” value on human BCKDK [1] came out at 100%.
`CCC1CN(Cc2ccc(-c3ccccc3-c3nnn[nH]3)cc2)c2ncccc2O1` (centres unmarked) [compound 1∗, 4-((2'-(1H-tetrazol-5-yl)-[1,1′-biphenyl]-4-yl)methyl)-2-ethyl-3,4-dihydro-2H-pyrido[3,2-b][1,4]oxazine] had an IC50 on human BCKDK [1] (in vitro biochemical activity) of 0.032 ± 2e-05 µM.
Regarding `COc1ccc(-c2nnn[nH]2)cc1` [fragment 1, 5-(4-methoxyphenyl)-1H-tetrazole], the IC50 turned out to be 205 ± 51 µM at human BCKDK [1] (setting [4]) and 232 ± 28 µM on human BCKDK [1] (setting [5]).
As to `Cc1ccc(-c2ccccc2-c2nnn[nH]2)cc1` [fragment 2, 5-(4′-methyl-[1,1′-biphenyl]-2-yl)-1H-tetrazole], the results for the IC50 at human BCKDK [1] (setting [4]) and at human BCKDK [1] (setting [5]) were 37.3 ± 7.1 µM and 38.7 ± 3.7 µM, respectively.
By Kd is commonly meant the concentration at which binding is half-saturated. Take `CCCc1nc(C(C)(C)O)c(C(=O)O)n1Cc1ccc(-c2ccccc2-c2nnn[nH]2)cc1` [olmesartan acid]: the Kd on AT1R was 0.0069 µM. Besides, on human BCKDK [1] (read-out: In vitro IC50, Supplementary Table 1, BDK inhibition), the half-inhibitory concentration (IC50) was found to be 43.7 µM.
`C[C@@H]1C[C@H]2O[C@@H]2/C=C\C=C\C(=O)Cc2c(Cl)c(O)cc(O)c2C(=O)O1` [radicicol] came in with a Kd on human BCKDK [2] of 1.47 µM. The results for the IC50 against human BCKDK [1] (setting [4]) and against human BCKDK [1] (setting [5]) were 25 ± 3.8 µM and 110 ± 21 µM, respectively. Besides, the “maximum BCKDK inhibition” value on human BCKDK [1] turned out to be 100%.
A word on the Ki: it is the equilibrium dissociation constant of an inhibitor or competing ligand from its target. Turning to `CCCCC(=O)N(Cc1ccc(-c2ccccc2-c2nnn[nH]2)cc1)[C@H](C(=O)O)C(C)C` [valsartan], the IC50 against PDK4 was 78 µM; in assay [3] it was 37.3 µM; against human BCKDK [1] (setting [4]), 1.7 ± 1.9 µM; on human BCKDK [1] (setting [5]) it was 7.7 ± 4.4 µM. Moreover, the Ki at BCKDK was 1.36 µM. Moreover, on human BCKDK [1], the “maximum BCKDK inhibition” value is reported as 100%.

(Values after paper PMC9976451 (The Journal of Biological Chemistry, 2023).)
